Measured values reported in ChEMBL document CHEMBL4049453, “Discovery of Mixed Pharmacology Melanocortin-3 Agonists and Melanocortin-4 Receptor Tetrapeptide Antagonist Compounds (TACOs) Based on the Sequence Ac-Xaa1-Arg-(pI)DPhe-Xaa4-NH2” (J Med Chem, 2017).
Active and inactive are the calls of the source. The calls are words filed in the database; no cut-off is given here. Non-standard residues stand in square brackets, D forms with d. Residues, ends and D or L forms follow the SMILES beside them. Bip = N[C@@H](Cc1ccc(-c2ccccc2)cc1)C(=O)O; dPhe(4-I) = N[C@H](Cc1ccc(I)cc1)C(=O)O; 2Nal = N[C@@H](Cc1ccc2ccccc2c1)C(=O)O; d2Nal = N[C@H](Cc1ccc2ccccc2c1)C(=O)O; Bta = N[C@@H](Cc1csc2ccccc12)C(=O)O

How the values were obtained:
[1] = target: Melanocortin receptor 3 (Mus musculus) (UniProt P33033); assay: Agonist activity at mouse MC3R expressed in HEK293 cells assessed as induction of cAMP accumulation up to 100 uM after 2 hrs by alpha screen assay relative to NDP-MSH; format: functional, cell-based
Summary of the method: (§1)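 HEK293 stably expressing mouse MC1R/MC3R/MC4R/MC5R (pCDNA3). Cells in stimulation buffer (HBSS, 0.5 mM IBMX, 5 mM HEPES, 0.1% BSA, pH 7.4) at 1000 cells/μL with anti-cAMP acceptor beads. Ligand given 10−4 to 10−10 M (or 10−6 to 10−12 M) for 2 h at RT in the dark, then donor beads/biotin-cAMP lysis mix for 2 h. AlphaScreen cAMP read-out, normalized to 10−6 M NDP-MSH as 100%.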

[2] = target: Melanocortin receptor 4 (Mus musculus) (UniProt P56450); assay: Antagonist activity at mouse MC4R expressed in HEK293 cells assessed as inhibition of NDP-MSH induced-cAMP accumulation up to 10 uM after 2 hrs by alpha screen assay; format: functional, cell-based
Summary of the method: (§2)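 mouse MC3R or MC4R in stably transfected HEK293 cells, AlphaScreen cAMP assay (IBMX stimulation buffer, 2 h RT incubation, then 2 h with donor-bead lysis mix). […] Run in triplicate.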

Melanocortin receptor 4 = Melanocortin receptor 4 (Mus musculus, UniProt P56450); assay: Agonist activity at mouse MC4R expressed in HEK293 cells assessed as induction of cAMP accumulation up to 100 uM after 2 hrs by alpha screen assay relative to NDP-MSH; format: cell-based; conditions: read-out: Activity
[3] = target: Melanocortin receptor 3 (Mus musculus) (UniProt P33033); assay: Antagonist activity at mouse MC3R expressed in HEK293 cells assessed as inhibition of NDP-MSH induced-cAMP accumulation up to 10 uM after 2 hrs by alpha screen assay; format: functional, cell-based; summary of the method: as §2
[4] = target: Melanocyte-stimulating hormone receptor (Mus musculus) (UniProt Q01727); assay: Agonist activity at mouse MC1R expressed in HEK293 cells assessed as induction of cAMP accumulation up to 100 uM after 2 hrs by alpha screen assay relative to NDP-MSH; format: functional, cell-based; summary of the method: as §1
[5] = target: Melanocortin receptor 5 (Mus musculus) (UniProt P41149); assay: Agonist activity at mouse MC5R expressed in HEK293 cells assessed as induction of cAMP accumulation up to 100 uM after 2 hrs by alpha screen assay relative to NDP-MSH; format: functional, cell-based; summary of the method: as §1
Chain of Melanocortin receptor 5 (Mus musculus) (P41149 whole entry): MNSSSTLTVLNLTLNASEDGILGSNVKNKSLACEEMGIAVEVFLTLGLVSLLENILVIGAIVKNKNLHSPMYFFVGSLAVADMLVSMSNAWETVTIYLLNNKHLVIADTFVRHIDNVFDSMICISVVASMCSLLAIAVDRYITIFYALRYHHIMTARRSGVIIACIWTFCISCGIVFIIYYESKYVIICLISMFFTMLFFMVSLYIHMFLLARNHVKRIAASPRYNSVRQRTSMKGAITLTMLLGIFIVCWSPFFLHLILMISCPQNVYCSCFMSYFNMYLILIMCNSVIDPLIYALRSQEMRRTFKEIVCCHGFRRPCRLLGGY

Chain of Melanocortin receptor 3 (Mus musculus) (P33033 whole entry): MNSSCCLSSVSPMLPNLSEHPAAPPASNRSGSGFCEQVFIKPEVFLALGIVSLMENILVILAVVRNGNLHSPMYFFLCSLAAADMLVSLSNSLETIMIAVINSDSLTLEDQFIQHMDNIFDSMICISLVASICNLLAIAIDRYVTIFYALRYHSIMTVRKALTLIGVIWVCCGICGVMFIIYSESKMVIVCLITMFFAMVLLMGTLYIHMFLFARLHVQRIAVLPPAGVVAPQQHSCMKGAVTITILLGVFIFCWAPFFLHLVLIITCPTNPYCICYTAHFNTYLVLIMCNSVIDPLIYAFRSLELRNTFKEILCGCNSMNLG
Chain of Melanocortin receptor 4 (Mus musculus) (P56450 whole entry): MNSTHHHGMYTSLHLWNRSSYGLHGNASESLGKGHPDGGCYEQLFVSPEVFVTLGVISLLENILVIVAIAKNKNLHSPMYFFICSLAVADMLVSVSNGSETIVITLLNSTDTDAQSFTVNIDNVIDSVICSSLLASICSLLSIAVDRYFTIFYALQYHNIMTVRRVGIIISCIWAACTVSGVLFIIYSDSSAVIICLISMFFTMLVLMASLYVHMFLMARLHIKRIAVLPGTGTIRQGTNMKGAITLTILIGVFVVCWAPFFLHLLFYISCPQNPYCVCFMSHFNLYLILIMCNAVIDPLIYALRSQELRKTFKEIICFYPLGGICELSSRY
Chain of Melanocortin receptor 4 (P56450 whole entry): as above
Chain of Melanocyte-stimulating hormone receptor (Mus musculus) (Q01727 whole entry, looked up): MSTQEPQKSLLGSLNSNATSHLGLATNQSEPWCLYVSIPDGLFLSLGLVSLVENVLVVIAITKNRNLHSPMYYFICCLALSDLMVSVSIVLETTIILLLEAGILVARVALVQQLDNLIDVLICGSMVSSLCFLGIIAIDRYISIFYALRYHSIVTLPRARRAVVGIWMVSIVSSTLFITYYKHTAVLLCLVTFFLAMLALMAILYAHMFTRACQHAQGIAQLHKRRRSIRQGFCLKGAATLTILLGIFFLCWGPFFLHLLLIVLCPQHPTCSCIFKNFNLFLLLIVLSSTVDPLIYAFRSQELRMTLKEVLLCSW

Activity [1] [%]	inhibition [2]	Emax (Melanocortin receptor 4) [%]	inhibition [3]	Activity [4] [%]	Activity [5] [%]	Structure (SMILES)
< 20	inactive	< 20	inactive			CC(=O)N[C@@H](Cc1ccc(-c2ccccc2)cc1)C(=O)N[C@@H](CCCNC(=N)N)C(=O)N[C@H](Cc1ccc(I)cc1)C(=O)N[C@@H](Cc1ccc2ccccc2c1)C(N)=O (Ac-[Bip]R[dPhe(4-I)][2Nal]-NH2)
		< 20	inactive			CC(=O)N[C@@H](Cc1ccc(-c2ccccc2)cc1)C(=O)N[C@@H](CCCNC(=N)N)C(=O)N[C@H](Cc1ccc(I)cc1)C(=O)NC(Cc1ccccc1)C(N)=O (stereo in doubt)
< 20	inactive	< 20	inactive			CC(=O)N1Cc2ccccc2C[C@H]1C(=O)N[C@@H](CCCNC(=N)N)C(=O)N[C@H](Cc1ccc(I)cc1)C(=O)NC(Cc1ccccc1)C(N)=O (stereo in doubt)
				< 20		CC(=O)N[C@H](Cc1ccc2ccccc2c1)C(=O)N[C@@H](CCCNC(=N)N)C(=O)N[C@H](Cc1ccc(I)cc1)C(=O)N[C@@H](Cc1ccc(-c2ccccc2)cc1)C(N)=O (Ac-[d2Nal]R[dPhe(4-I)][Bip]-NH2)
	inactive	< 20	inactive			CC(=O)N[C@@H](Cc1ccc(-c2ccccc2)cc1)C(=O)N[C@@H](CCCNC(=N)N)C(=O)N[C@H](Cc1ccc(I)cc1)C(=O)N[C@H](Cc1ccc2ccccc2c1)C(N)=O (Ac-[Bip]R[dPhe(4-I)][d2Nal]-NH2)
	inactive	< 20				CC(=O)N[C@@H](Cc1ccc(-c2ccccc2)cc1)C(=O)N[C@@H](CCCNC(=N)N)C(=O)N[C@H](Cc1ccc(I)cc1)C(=O)N[C@@H](Cc1csc2ccccc12)C(N)=O (Ac-[Bip]R[dPhe(4-I)][Bta]-NH2)
		< 20				CC(=O)NC(Cc1ccccc1)C(=O)N[C@@H](CCCNC(=N)N)C(=O)N[C@H](Cc1ccc(I)cc1)C(=O)N[C@@H](Cc1csc2ccccc12)C(N)=O (stereo in doubt)
		< 20	inactive			CC(=O)NC(Cc1ccccc1)C(=O)N[C@@H](CCCNC(=N)N)C(=O)N[C@H](Cc1ccc(I)cc1)C(=O)N[C@H](Cc1ccc2ccccc2c1)C(N)=O (stereo in doubt)
	inactive		inactive	< 20		CC(=O)N[C@@H](Cc1csc2ccccc12)C(=O)N[C@@H](CCCNC(=N)N)C(=O)N[C@H](Cc1ccc(I)cc1)C(=O)N[C@@H](Cc1ccc(-c2ccccc2)cc1)C(N)=O (Ac-[Bta]R[dPhe(4-I)][Bip]-NH2)
		< 20				CC(=O)NC(Cc1ccccc1)C(=O)N[C@@H](CCCNC(=N)N)C(=O)N[C@H](Cc1ccc(I)cc1)C(=O)N1Cc2ccccc2C[C@H]1C(N)=O (stereo in doubt)
	inactive	< 20	inactive			CC(=O)N[C@@H](Cc1ccc2ccccc2c1)C(=O)N[C@@H](CCCNC(=N)N)C(=O)N[C@H](Cc1ccc(I)cc1)C(=O)N[C@H](Cc1ccc2ccccc2c1)C(N)=O (Ac-[2Nal]R[dPhe(4-I)][d2Nal]-NH2)
					< 20	CC(=O)N[C@H](Cc1ccc2ccccc2c1)C(=O)N[C@@H](CCCNC(=N)N)C(=O)N[C@H](Cc1ccc(I)cc1)C(=O)N[C@@H](Cc1csc2ccccc12)C(N)=O (Ac-[d2Nal]R[dPhe(4-I)][Bta]-NH2)
	inactive	< 20	inactive			CC(=O)N[C@@H](Cc1ccc2ccccc2c1)C(=O)N[C@@H](CCCNC(=N)N)C(=O)N[C@H](Cc1ccc(I)cc1)C(=O)NC(Cc1ccccc1)C(N)=O (stereo in doubt)
	inactive	< 20	inactive			CC(=O)NC(Cc1ccccc1)C(=O)N[C@@H](CCCNC(=N)N)C(=O)N[C@H](Cc1ccc(I)cc1)C(=O)NC(Cc1ccccc1)C(N)=O (stereo in doubt)
< 20	inactive	< 20	inactive			CC(=O)N[C@@H](Cc1csc2ccccc12)C(=O)N[C@@H](CCCNC(=N)N)C(=O)N[C@H](Cc1ccc(I)cc1)C(=O)N[C@@H](Cc1ccc2ccccc2c1)C(N)=O
		< 20	inactive			CC(=O)NC(Cc1ccccc1)C(=O)N[C@@H](CCCNC(=N)N)C(=O)N[C@H](Cc1ccc(I)cc1)C(=O)N[C@@H](Cc1ccc2ccccc2c1)C(N)=O (stereo in doubt)
	inactive	< 20	inactive			CC(=O)NC(Cc1ccccc1)C(=O)N[C@@H](CCCNC(=N)N)C(=O)N[C@H](Cc1ccc(I)cc1)C(=O)N[C@@H](Cc1ccc(-c2ccccc2)cc1)C(N)=O (stereo in doubt)
		< 20				CC(=O)N[C@@H](Cc1ccc2ccccc2c1)C(=O)N[C@@H](CCCNC(=N)N)C(=O)N[C@H](Cc1ccc(I)cc1)C(=O)N[C@@H](Cc1csc2ccccc12)C(N)=O (Ac-[2Nal]R[dPhe(4-I)][Bta]-NH2)
		< 20				CC(=O)N[C@@H](CCCNC(=N)N)C(=O)N[C@@H](CCCNC(=N)N)C(=O)N[C@H](Cc1ccc(I)cc1)C(=O)NC(Cc1ccccc1)C(N)=O (stereo in doubt)
		< 20				CC(=O)N[C@@H](Cc1csc2ccccc12)C(=O)N[C@@H](CCCNC(=N)N)C(=O)N[C@H](Cc1ccc(I)cc1)C(=O)N[C@@H](Cc1csc2ccccc12)C(N)=O (Ac-[Bta]R[dPhe(4-I)][Bta]-NH2)
		< 20				CC(=O)N[C@@H](CCCNC(=N)N)C(=O)N[C@@H](CCCNC(=N)N)C(=O)N[C@H](Cc1ccc(I)cc1)C(=O)N[C@@H](Cc1ccc2ccccc2c1)C(N)=O
< 20		< 20			< 20	CC(=O)N[C@H](Cc1ccc2ccccc2c1)C(=O)N[C@@H](CCCNC(=N)N)C(=O)N[C@H](Cc1ccc(I)cc1)C(=O)NC(Cc1ccccc1)C(N)=O (stereo in doubt)
	inactive	< 20	inactive			CC(=O)N[C@@H](Cc1csc2ccccc12)C(=O)N[C@@H](CCCNC(=N)N)C(=O)N[C@H](Cc1ccc(I)cc1)C(=O)NC(Cc1ccccc1)C(N)=O (stereo in doubt)
	inactive		inactive	< 20		CC(=O)N[C@@H](Cc1cnc[nH]1)C(=O)N[C@@H](CCCNC(=N)N)C(=O)N[C@H](Cc1ccc(I)cc1)C(=O)N[C@@H](Cc1ccc(-c2ccccc2)cc1)C(N)=O
		< 20				CC(=O)N[C@@H](Cc1cnc[nH]1)C(=O)N[C@@H](CCCNC(=N)N)C(=O)N[C@H](Cc1ccc(I)cc1)C(=O)NC(Cc1ccccc1)C(N)=O (stereo in doubt)

Structure (SMILES)	Activity [1] [%]	inhibition [2]	Emax (Melanocortin receptor 4) [%]	inhibition [3]	Activity [4] [%]	Activity [5] [%]
CC(=O)N1Cc2ccccc2C[C@H]1C(=O)N[C@@H](CCCNC(=N)N)C(=O)N[C@H](Cc1ccc(I)cc1)C(=O)N[C@@H](Cc1ccc(-c2ccccc2)cc1)C(N)=O (HELM PEPTIDE1{[ac].[Tic].R.[O=C([C@@H](Cc1ccc(I)cc1)N[*:1])[*:2]].[O=C([C@H](Cc1ccc(-c2ccccc2)cc1)N[*:1])[*:2]].[am]}$$$$V2.0)	< 20	inactive	< 20	inactive		
CC(=O)N1Cc2ccccc2C[C@H]1C(=O)N[C@@H](CCCNC(=N)N)C(=O)N[C@H](Cc1ccc(I)cc1)C(=O)N[C@@H](Cc1ccc2ccccc2c1)C(N)=O (HELM PEPTIDE1{[ac].[Tic].R.[O=C([C@@H](Cc1ccc(I)cc1)N[*:1])[*:2]].[O=C([C@H](Cc1ccc2ccccc2c1)N[*:1])[*:2]].[am]}$$$$V2.0)	< 20		< 20	inactive		
CC(=O)N[C@@H](Cc1ccc(-c2ccccc2)cc1)C(=O)N[C@@H](CCCNC(=N)N)C(=O)N[C@H](Cc1ccc(I)cc1)C(=O)N1Cc2ccccc2C[C@H]1C(N)=O (HELM PEPTIDE1{[ac].[O=C([C@H](Cc1ccc(-c2ccccc2)cc1)N[*:1])[*:2]].R.[O=C([C@@H](Cc1ccc(I)cc1)N[*:1])[*:2]].[Tic].[am]}$$$$V2.0)			< 20			
CC(=O)N1Cc2ccccc2C[C@H]1C(=O)N[C@@H](CCCNC(=N)N)C(=O)N[C@H](Cc1ccc(I)cc1)C(=O)N[C@@H](Cc1csc2ccccc12)C(N)=O (HELM PEPTIDE1{[ac].[Tic].R.[O=C([C@@H](Cc1ccc(I)cc1)N[*:1])[*:2]].[O=C([C@H](Cc1csc2ccccc12)N[*:1])[*:2]].[am]}$$$$V2.0)			< 20			
CC(=O)N1Cc2ccccc2C[C@H]1C(=O)N[C@@H](CCCNC(=N)N)C(=O)N[C@H](Cc1ccc(I)cc1)C(=O)N[C@H](Cc1ccc2ccccc2c1)C(N)=O (HELM PEPTIDE1{[ac].[Tic].R.[O=C([C@@H](Cc1ccc(I)cc1)N[*:1])[*:2]].[O=C([C@@H](Cc1ccc2ccccc2c1)N[*:1])[*:2]].[am]}$$$$V2.0)		inactive		inactive		
